According to article PMC5824357 (RNA, 2018):
Ends that are not written are not given here. MBP = not defined here; MS2 = not defined here; HA = not defined here

Tests used:
[1] = system: β-globin-6xMS2bs reporter; test: Tethering assay in human HEK293T cells; format: cell-based; conditions: MS2-HA-tagged, three independent experiments
F-Luc-5BoxB mRNA [2] = test: Tethering assay in S2 cells, F-Luc-5BoxB reporter; format: cell-based, Drosophila melanogaster
NOT3 (GFP-tagged) = test: Coimmunoprecipitation in S2 cells, NOT3; format: binding, Drosophila melanogaster; conditions: HA-tagged Bam, S2 cell lysates, RNaseA
endogenous NOT3 = test: SBP pull-down in HEK293T cells, NOT3; format: binding, human
Summary of the method: (§1)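 HEK293T cells expressed V5-SBP-tagged full-length test protein, with V5-SBP-MBP as negative control. SBP pull-down from lysates was done in the presence of RNaseA. Input (1.5% of V5-SBP proteins, 1% of endogenous CCR4–NOT subunits) and bound fractions (10% and 30%, respectively) were analysed by western blotting with ECL detection.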

[3] = system: Dm NOT1-CN9BD–CAF40 complex; test: In vitro MBP pull-down, Dm CN9BD–CAF40; format: binding, Drosophila melanogaster; conditions: MBP-tagged proteins, amylose resin, 50 mM HEPES pH 7.5, 200 mM NaCl, 2 mM DTT, 1 h; SDS-PAGE, Coomassie
Summary of the method: (§2)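 Proteins were expressed in E. coli BL21 (DE3) Star overnight at 20°C. Tethered-protein constructs carried an N-terminal MBP tag and were purified by amylose resin, anion exchange and gel filtration. MBP (20 µg, negative control) or MBP fusion (40 µg) was incubated 1 h with equimolar purified CCR4–NOT modules plus amylose resin. Beads were washed five times and eluted with 25 mM maltose. Eluates were TCA-precipitated and analysed by SDS-PAGE/Coomassie.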

endogenous NOT1 = test: SBP pull-down in HEK293T cells, NOT1; format: binding, human
Summary of the method: as §1

NOT2 (GFP-tagged) = test: Coimmunoprecipitation in S2 cells, NOT2; format: binding, Drosophila melanogaster; conditions: HA-tagged Bam, S2 cell lysates, RNaseA
NOT1 (GFP-tagged) = test: Coimmunoprecipitation in S2 cells, NOT1; format: binding, Drosophila melanogaster; conditions: HA-tagged Bam, S2 cell lysates, RNaseA
CCR4 (GFP-tagged) = test: Coimmunoprecipitation in S2 cells, CCR4; format: binding, Drosophila melanogaster; conditions: HA-tagged Bam, S2 cell lysates, RNaseA
Hs CCR4-NOT subcomplexes = test: In vitro MBP pull-down, other Hs CCR4–NOT subcomplexes; format: binding, human; conditions: NOT1-10-11 module, catalytic module, CD, NOT3 N-terminal coiled coil, MBP-tagged Bam, pH 7.5, 1 h
Summary of the method: as §2

F-Luc-5BoxB mRNA [4] = test: mRNA half-life in S2 cells after actinomycin D; format: cell-based, Drosophila melanogaster; conditions: actinomycin D 5 µg/ml; northern blot
Summary of the method: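 S2 cells were Effectene-transfected with F-Luc-5BoxB reporter, R-Luc control and λN-HA-tagged test protein. Three days post-transfection they were treated with actinomycin D (5 µg/ml final) and collected at successive time points. Reporter mRNA remaining was measured by northern blotting of total RNA.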

[5] = system: Dm NOT1-CN9BD–CAF40 complex (containing CAF40 V186E or 2xMut); test: In vitro MBP pull-down, Dm CN9BD–CAF40 with CAF40 mutants; format: binding, Drosophila melanogaster; conditions: MBP-tagged Bam, pH 7.5, 1 h
Summary of the method: as §2

[6] = system: catalytic module (containing Hs CCR4a); test: In vitro MBP pull-down, Hs catalytic module; format: binding, human; conditions: recombinant proteins
F-Luc-5BoxB-A95C7-HhR = test: Tethering assay in S2 cells, F-Luc-5BoxB-A95C7-HhR reporter; format: cell-based, Drosophila melanogaster
endogenous CAF40 = test: SBP pull-down in HEK293T cells, CAF40; format: binding, human; conditions: V5-SBP-tagged, wild-type HEK293T, RNaseA
Summary of the method: as §1

HA-tagged CCR4 = test: SBP pull-down in HEK293T cells, CCR4; format: binding
Summary of the method: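 Control or CAF40-null HEK293T cells coexpressed HA-CCR4 with V5-SBP-tagged full-length test protein or V5-SBP-MBP negative control. SBP pull-down was done in lysates containing RNaseA. Input (1.5% V5-SBP proteins, 1% CCR4–NOT subunits) and bound (10% and 30%) fractions were western blotted with ECL detection.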

Dm CAF40 (GFP-tagged) = test: Coimmunoprecipitation in S2 cells, CAF40; format: binding, Drosophila melanogaster; conditions: HA-tagged Bam, S2 cell lysates, RNaseA
Dm CAF40 (V186E) = test: Coimmunoprecipitation in S2 cells, CAF40 V186E; format: binding, Drosophila melanogaster; conditions: HA-tagged Bam, S2 cell lysates, RNaseA
Hs CN9BD–CAF40 complex = test: In vitro MBP pull-down, human CN9BD–CAF40; format: binding; conditions: MBP-tagged proteins, amylose resin, 50 mM HEPES pH 7.5, 200 mM NaCl, 2 mM DTT, 1 h; SDS-PAGE, Coomassie
Summary of the method: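 The Hs complex was MBP-NOT1-CN9BD (V1351–L1588) co-expressed in E. coli with His6-CAF40 (R19–E285), purified on amylose, tags removed by HRV3C, then heparin and gel filtration. MBP (20 µg, control) or MBP fusion (40 µg) was incubated 1 h with equimolar complex and amylose resin. Beads were washed five times, eluted with 25 mM maltose, TCA-precipitated and analysed by SDS-PAGE/Coomassie.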

endogenous NOT2 = test: SBP pull-down in HEK293T cells, NOT2; format: binding, human
Summary of the method: as §1

[7] = V5-SBP-tagged, wild-type HEK293T, RNaseA

In the case of “CBM alone fused to MBP: MS2-HA-MBP-Bam 13–36 ({MS2-HA-MBP}-DDQQLDHNFKQMEEHLALMVEGNE; reading uncertain; UniProt P22745 13-36, looked up, fragment)”, the “degradation/repression of β-globin-6xMS2bs reporter” value [1] is reported as “as active as full-length Bam”.

B1: Bam: Drosophila melanogaster Bag-of-marbles, Uniprot P22745, residues 1–442, variously tagged (protein)
chain: MLNARDVCPEGNDDQQLDHNFKQMEEHLALMVEGNENEDPRKATCEYEDTNEDGATCTSGVLSEIQENFGRLRLCDVTAPLLEFHGLDCLQQIQKRSRHFAFDGSPAKKSRSGGVLVTGPKQKQLQKENVWNRKSKGSASADNIEKLPITIEKLHMIGLHGDCLEHNAVLRLMNLFRSLHDHLTADLGFSRQNSMPSDYLFDMPVKSTMPKSLNVRYQLQVLCTKVERFLVQQRRTLEANRHFDFEKYDECDKLLKGFASYLDNFKLLLKPKMRNRNGNSGSNADKFHTQRMERLLIGLRDWIKAAHLSVHVFNWEMDLEHRYSGAMTESHKSLNERAILLSGAELRAAEARGISAEDLFIAQRYKLGGPIYCVLEQHEFLSALIANPETYFPPSVVAICGPQKLGAVSMEQPSASEEEFEETEEVPSSPPRHTGRVPRFRS
modifications: left off: MBP, N-terminal, kept
B1 was tested, and the “tethering activity in CAF40-depleted cells” value (F-Luc-5BoxB mRNA [2]; CAF40 KD (∼10% of control levels)) was “partially suppressed Bam activity”, the “repression in CAF40-depleted cells complemented with CAF40 V186E” value (F-Luc-5BoxB mRNA [2]; CAF40 KD + CAF40 V186E) was “not by expression of the CAF40 V186E mutant” and the “repression in CAF40-depleted cells complemented with wild-type CAF40” value (F-Luc-5BoxB mRNA [2]; CAF40 KD + wild-type CAF40) was “restored by transient expression of wild-type CAF40”. For the same molecule, the “F-Luc-5BoxB mRNA degradation in DCP2-depleted cells” value (F-Luc-5BoxB mRNA [2]; DCP2 knockdown, DCP2 E361Q overexpressed) was “impaired”, the “F-Luc activity in DCP2-depleted cells” value (F-Luc-5BoxB mRNA [2]; DCP2 knockdown, DCP2 E361Q overexpressed, F-Luc activity) was “not restored” and the “tethering activity in cells overexpressing CAF40 V186E” value (F-Luc-5BoxB mRNA [2]; GFP-CAF40 V186E overexpressed) was “suppressed in cells overexpressing the CAF40 V186E mutant”. The “tethering activity in cells overexpressing CAF40 wild-type” value (F-Luc-5BoxB mRNA [2]; GFP-CAF40 wild-type overexpressed) was “not when CAF40 wild-type was overexpressed”, the “F-Luc-5BoxB mRNA degradation after NOT1 depletion” value (F-Luc-5BoxB mRNA [2]; NOT1-depleted S2 cells) was “partially suppressed degradation of F-Luc-5BoxB mRNA” and the “coimmunoprecipitation with NOT3” value (NOT3 (GFP-tagged)) was “interacted with NOT1, NOT2, NOT3, CCR4, and CAF40”. The “pull-down of endogenous NOT3, CAF40-null cells” value (endogenous NOT3; CAF40-null HEK293T) was “did not interact with endogenous NOT1, NOT2 and NOT3”, the “pull-down of endogenous NOT3” value (endogenous NOT3; [7]) was “pulled down all of the tested subunits” and the interaction in pull-down [3] was “also interacted with the Dm CN9BD–CAF40 module”. The “pull-down of endogenous NOT1, CAF40-null cells” value (endogenous NOT1; CAF40-null HEK293T) was “did not interact with endogenous NOT1, NOT2 and NOT3”, the “pull-down of endogenous NOT1” value (endogenous NOT1; [7]) was “pulled down all of the tested subunits” and the “coimmunoprecipitation with NOT2” value (NOT2 (GFP-tagged)) was “interacted with NOT1, NOT2, NOT3, CCR4, and CAF40”. For the same molecule, the “coimmunoprecipitation with NOT1” value (NOT1 (GFP-tagged)) was “interacted with NOT1, NOT2, NOT3, CCR4, and CAF40”, the “coimmunoprecipitation with CCR4” value (CCR4 (GFP-tagged)) was “interacted with NOT1, NOT2, NOT3, CCR4, and CAF40” and the “interaction in pull-down with any other subcomplex” value (Hs CCR4-NOT subcomplexes) was “not with any other subcomplex”. For the same molecule, the mRNA half-life (F-Luc-5BoxB mRNA [4]) was “shortening of the mRNA half-life”, the “disruption of interaction by V186E substitution in CAF40” value ([5]; CAF40 V186E) was “sufficient to disrupt the interaction with Bam in vitro” and the “disruption of interaction by 2xMut in CAF40” value ([5]; CAF40 Y139D, G146W (2xMut)) was “sufficient to disrupt the interaction with Bam in vitro”. The “direct interaction with the catalytic module” value [6] was “did not observe a direct interaction”, the “displacement of CAF1-NOT1 subcomplex from CCR4a” value [6] was “did not competitively displace the CAF1-NOT1 subcomplex from CCR4a” and the “repression of deadenylation-resistant reporter” value (F-Luc-5BoxB-A95C7-HhR) was “repressed the expression of this reporter in S2 cells”. For the same molecule, the “pull-down of endogenous CAF40” value (endogenous CAF40) was “pulled down all of the tested subunits”, the “pull-down of HA-tagged CCR4, CAF40-null cells” value (HA-tagged CCR4; CAF40-null HEK293T) was “did not interact” and the “pull-down of HA-tagged CCR4” value (HA-tagged CCR4; [7]) was “as well as HA-tagged CCR4”. The “coimmunoprecipitation with CAF40” value (Dm CAF40 (GFP-tagged)) was “interacted with NOT1, NOT2, NOT3, CCR4, and CAF40”, the “coimmunoprecipitation with CAF40 V186E” value (Dm CAF40 (V186E)) was “sufficient to abolish binding to full-length Bam in cell lysates” and the interaction in pull-down (Hs CN9BD–CAF40 complex) was “interacted only with the CN9BD–CAF40 module”. For the same molecule, the “pull-down of endogenous NOT2, CAF40-null cells” value (endogenous NOT2; CAF40-null HEK293T) was “did not interact with endogenous NOT1, NOT2 and NOT3” and the “pull-down of endogenous NOT2” value (endogenous NOT2; [7]) was “pulled down all of the tested subunits”.
